Results on 17 compounds are retold here after ChEMBL document CHEMBL2069216, “Discovery of novel 2-aminopyridine-3-carboxamides as c-Met kinase inhibitors” (Bioorg Med Chem, 2012).

pIC50: −log10 of the molar value. The source made the active and inactive calls. The calls are words filed in the database; no cut-off is given here.

Assay [1] in a line: Antiproliferative activity against human EBC1 cells expressing elevated levels of constitutively active c-Met after 72 hrs by SRB assay. It counts as functional, cell-based. Particulars: EBC-1, 72 h. Summed up:
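Cells seeded in 96-well plates, exposed the next day to a range of compound concentrations and cultured 72 h. Fixed with cold 10% TCA at 4 °C for 1 h, stained with 0.4% SRB in 1% acetic acid at room temperature, washed with 1% acetic acid, dye solubilized in 10 mM Tris base. OD read at 515 nm.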
In general terms: The SRB assay estimates cell density from bound dye.

Assay [2] addresses T1, Hepatocyte growth factor receptor (Homo sapiens, UniProt P08581). As to the kind of experiment: Inhibition of c-Met at 10 uM incubated for 60 mins by spectrophotometry. Summed up: (§1)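 Compounds in 1% DMSO; reaction started by adding purified kinase, 60 min at 37 °C. PY99 antibody, then HRP anti-mouse IgG; o-phenylenediamine/H2O2 read at 490 nm. Inhibition % = [1-(A490/A490 control)]×100; IC50 from inhibition curves.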

Assay [3] has as its target T1, Hepatocyte growth factor receptor. As to the kind of experiment: Inhibition of c-Met at 1 uM incubated for 60 mins by spectrophotometry. Summed up: as §1
The target is the same in assay [4]. As to the kind of experiment: Inhibition of c-Met incubated for 60 mins at spectrophotometry.
Assay [5] shares this target. As to the kind of experiment: Inhibition of c-Met phosphorylation in human EBC1 cells incubated for 4 hrs by Western blot. In kind it is cell-based. An outline of the steps:
(§2)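 EBC-1 cells grown to exponential phase and treated with compound for 4 h at 37 °C. Lysed in 1× SDS sample buffer, resolved on 10% SDS-PAGE, transferred to nitrocellulose. Probed for phospho-c-Met/c-Met, phospho-ERK1/2/ERK1/2, phospho-AKT/AKT and GAPDH, then HRP anti-rabbit or anti-mouse IgG.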
In general terms: A western blot detects proteins with antibodies after separation by electrophoresis.

Assay [6] has the same target. In words: Inhibition of c-Met-mediated ERK1/2 phosphorylation in human EBC1 cells at 0.1 to 10 uM incubated for 4 hrs by Western blot. In kind it is cell-based. Summed up:
as §2

The target is the same in assay [7]. As to the kind of experiment: Inhibition of c-Met-mediated AKT phosphorylation in human EBC1 cells at 0.1 to 10 uM incubated for 4 hrs by Western blot. It counts as cell-based. Summed up:
as §2

In assay [8] the target is Macrophage-stimulating protein receptor (Homo sapiens, UniProt Q04912). As to the kind of experiment: Inhibition of Ron. Summed up: as §1
Assay [9] concerns the target T2, Tyrosine-protein kinase Mer (Homo sapiens, UniProt Q12866).
T2 sequence (Q12866 whole entry): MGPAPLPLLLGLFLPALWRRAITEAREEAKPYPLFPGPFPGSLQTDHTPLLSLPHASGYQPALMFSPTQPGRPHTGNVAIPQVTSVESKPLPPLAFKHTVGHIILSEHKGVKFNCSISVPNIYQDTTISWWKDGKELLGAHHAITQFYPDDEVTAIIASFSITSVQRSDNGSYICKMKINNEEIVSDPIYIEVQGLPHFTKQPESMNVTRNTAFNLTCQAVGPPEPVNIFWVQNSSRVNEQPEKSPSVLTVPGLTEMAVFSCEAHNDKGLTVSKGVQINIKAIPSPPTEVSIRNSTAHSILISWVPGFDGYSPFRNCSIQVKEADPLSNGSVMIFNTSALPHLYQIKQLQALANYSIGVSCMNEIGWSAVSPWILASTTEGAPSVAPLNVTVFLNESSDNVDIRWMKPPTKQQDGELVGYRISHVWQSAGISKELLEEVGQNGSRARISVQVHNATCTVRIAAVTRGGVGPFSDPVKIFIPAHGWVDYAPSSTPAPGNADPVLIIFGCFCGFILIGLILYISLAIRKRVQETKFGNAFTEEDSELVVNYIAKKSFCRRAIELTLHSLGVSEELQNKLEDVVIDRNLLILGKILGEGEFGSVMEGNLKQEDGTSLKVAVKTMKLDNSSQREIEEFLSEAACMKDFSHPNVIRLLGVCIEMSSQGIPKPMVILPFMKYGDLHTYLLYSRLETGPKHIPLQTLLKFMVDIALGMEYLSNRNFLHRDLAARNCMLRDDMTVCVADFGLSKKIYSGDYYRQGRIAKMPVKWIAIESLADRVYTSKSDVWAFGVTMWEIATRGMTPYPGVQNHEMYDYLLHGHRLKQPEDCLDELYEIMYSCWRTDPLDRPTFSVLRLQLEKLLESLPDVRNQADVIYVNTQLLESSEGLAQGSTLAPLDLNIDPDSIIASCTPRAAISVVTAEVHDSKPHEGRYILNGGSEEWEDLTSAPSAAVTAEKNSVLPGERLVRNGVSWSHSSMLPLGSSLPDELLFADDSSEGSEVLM
In words: Inhibition of Mer. An outline of the steps: as §1

Assay [10] has as its target T3, Tyrosine-protein kinase receptor TYRO3 (Homo sapiens, UniProt Q06418).
T3 sequence (Q06418 whole entry): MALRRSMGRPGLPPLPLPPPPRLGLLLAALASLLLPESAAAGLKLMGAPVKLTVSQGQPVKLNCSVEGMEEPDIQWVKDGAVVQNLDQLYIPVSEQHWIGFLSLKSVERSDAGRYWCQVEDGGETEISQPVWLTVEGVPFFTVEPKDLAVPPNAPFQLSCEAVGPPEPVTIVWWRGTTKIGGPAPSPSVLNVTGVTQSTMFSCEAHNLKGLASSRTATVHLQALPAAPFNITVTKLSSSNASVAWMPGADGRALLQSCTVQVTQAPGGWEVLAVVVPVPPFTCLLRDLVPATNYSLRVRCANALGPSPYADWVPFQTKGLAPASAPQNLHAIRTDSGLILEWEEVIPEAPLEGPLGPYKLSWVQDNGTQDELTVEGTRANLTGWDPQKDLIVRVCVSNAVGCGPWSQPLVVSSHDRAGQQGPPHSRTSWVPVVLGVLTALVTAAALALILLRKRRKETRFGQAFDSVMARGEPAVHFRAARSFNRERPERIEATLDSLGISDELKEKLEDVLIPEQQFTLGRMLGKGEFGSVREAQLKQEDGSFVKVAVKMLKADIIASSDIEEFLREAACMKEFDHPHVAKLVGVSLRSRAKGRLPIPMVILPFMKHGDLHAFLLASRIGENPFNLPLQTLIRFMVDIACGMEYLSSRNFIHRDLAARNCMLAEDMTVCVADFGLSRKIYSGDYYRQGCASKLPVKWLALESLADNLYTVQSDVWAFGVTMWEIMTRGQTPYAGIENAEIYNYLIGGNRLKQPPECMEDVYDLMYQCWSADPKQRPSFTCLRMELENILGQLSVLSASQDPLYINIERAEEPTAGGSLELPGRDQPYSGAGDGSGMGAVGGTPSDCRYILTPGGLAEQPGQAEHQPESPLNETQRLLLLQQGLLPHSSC
In words: Inhibition of TYRO3. Summed up:
as §1

For assay [11], the target named is T4, Tyrosine-protein kinase receptor UFO (Homo sapiens, UniProt P30530).
T4 sequence (P30530 whole entry): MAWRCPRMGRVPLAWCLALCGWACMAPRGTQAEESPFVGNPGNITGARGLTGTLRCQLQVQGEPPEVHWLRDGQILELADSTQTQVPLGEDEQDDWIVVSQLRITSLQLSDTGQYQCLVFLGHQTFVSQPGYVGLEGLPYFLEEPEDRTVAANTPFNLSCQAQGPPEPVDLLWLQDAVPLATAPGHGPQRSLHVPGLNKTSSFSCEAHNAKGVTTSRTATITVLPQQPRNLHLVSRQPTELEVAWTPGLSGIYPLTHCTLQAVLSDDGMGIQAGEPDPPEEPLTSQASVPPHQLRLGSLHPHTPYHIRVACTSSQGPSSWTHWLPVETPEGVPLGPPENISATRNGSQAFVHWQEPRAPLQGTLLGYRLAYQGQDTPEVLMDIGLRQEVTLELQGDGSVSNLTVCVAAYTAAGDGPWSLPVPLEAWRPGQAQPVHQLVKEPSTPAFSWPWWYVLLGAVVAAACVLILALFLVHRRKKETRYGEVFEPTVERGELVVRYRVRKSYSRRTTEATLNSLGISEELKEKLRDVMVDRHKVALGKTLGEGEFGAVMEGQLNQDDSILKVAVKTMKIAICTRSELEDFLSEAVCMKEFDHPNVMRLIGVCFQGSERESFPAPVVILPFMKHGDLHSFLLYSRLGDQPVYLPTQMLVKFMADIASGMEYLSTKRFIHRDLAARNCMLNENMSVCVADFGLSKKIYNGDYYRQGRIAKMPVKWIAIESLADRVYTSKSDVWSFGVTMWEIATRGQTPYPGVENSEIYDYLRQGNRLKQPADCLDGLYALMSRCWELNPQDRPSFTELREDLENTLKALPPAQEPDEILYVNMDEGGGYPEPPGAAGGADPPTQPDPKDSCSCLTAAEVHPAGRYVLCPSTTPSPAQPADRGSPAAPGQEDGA
In words: Inhibition of Axl. An outline of the steps:
as §1

Assay [12] addresses Vascular endothelial growth factor receptor 2 (Homo sapiens, UniProt P35968). In words: Inhibition of KDR. Summed up:
as §1

Assay [13] has as its target Epidermal growth factor receptor (Homo sapiens, UniProt P00533). In words: Inhibition of EGFR. Summed up:
as §1

Assay [14] addresses Fibroblast growth factor receptor 1 (Homo sapiens, UniProt P11362). In words: Inhibition of FGFR1. Summed up:
as §1

Assay [15] deals with Platelet-derived growth factor receptor (Homo sapiens, UniProt P09619+P16234). In words: Inhibition of PDGFR. In kind it is protein-complex assay. Summed up:
as §1

Assay [16] concerns the target Vascular endothelial growth factor receptor 1 (Homo sapiens, UniProt P17948). As to the kind of experiment: Inhibition of FLT1. Summed up:
as §1

Assay [17] has as its target Tyrosine-protein kinase ABL1 (Homo sapiens, UniProt P00519). In words: Inhibition of ABL. Summed up:
as §1

Assay [18] has as its target Ephrin type-A receptor 2 (Homo sapiens, UniProt P29317). As to the kind of experiment: Inhibition of EPHA2. Summed up: as §1
The target in assay [19] is Receptor tyrosine-protein kinase erbB-2 (Homo sapiens, UniProt P04626). As to the kind of experiment: Inhibition of ERBB2. Summed up: as §1
Assay [20] has as its target Receptor tyrosine-protein kinase erbB-4 (Homo sapiens, UniProt Q15303). As to the kind of experiment: Inhibition of ERBB4. An outline of the steps: as §1

T1 sequence (P08581 whole entry): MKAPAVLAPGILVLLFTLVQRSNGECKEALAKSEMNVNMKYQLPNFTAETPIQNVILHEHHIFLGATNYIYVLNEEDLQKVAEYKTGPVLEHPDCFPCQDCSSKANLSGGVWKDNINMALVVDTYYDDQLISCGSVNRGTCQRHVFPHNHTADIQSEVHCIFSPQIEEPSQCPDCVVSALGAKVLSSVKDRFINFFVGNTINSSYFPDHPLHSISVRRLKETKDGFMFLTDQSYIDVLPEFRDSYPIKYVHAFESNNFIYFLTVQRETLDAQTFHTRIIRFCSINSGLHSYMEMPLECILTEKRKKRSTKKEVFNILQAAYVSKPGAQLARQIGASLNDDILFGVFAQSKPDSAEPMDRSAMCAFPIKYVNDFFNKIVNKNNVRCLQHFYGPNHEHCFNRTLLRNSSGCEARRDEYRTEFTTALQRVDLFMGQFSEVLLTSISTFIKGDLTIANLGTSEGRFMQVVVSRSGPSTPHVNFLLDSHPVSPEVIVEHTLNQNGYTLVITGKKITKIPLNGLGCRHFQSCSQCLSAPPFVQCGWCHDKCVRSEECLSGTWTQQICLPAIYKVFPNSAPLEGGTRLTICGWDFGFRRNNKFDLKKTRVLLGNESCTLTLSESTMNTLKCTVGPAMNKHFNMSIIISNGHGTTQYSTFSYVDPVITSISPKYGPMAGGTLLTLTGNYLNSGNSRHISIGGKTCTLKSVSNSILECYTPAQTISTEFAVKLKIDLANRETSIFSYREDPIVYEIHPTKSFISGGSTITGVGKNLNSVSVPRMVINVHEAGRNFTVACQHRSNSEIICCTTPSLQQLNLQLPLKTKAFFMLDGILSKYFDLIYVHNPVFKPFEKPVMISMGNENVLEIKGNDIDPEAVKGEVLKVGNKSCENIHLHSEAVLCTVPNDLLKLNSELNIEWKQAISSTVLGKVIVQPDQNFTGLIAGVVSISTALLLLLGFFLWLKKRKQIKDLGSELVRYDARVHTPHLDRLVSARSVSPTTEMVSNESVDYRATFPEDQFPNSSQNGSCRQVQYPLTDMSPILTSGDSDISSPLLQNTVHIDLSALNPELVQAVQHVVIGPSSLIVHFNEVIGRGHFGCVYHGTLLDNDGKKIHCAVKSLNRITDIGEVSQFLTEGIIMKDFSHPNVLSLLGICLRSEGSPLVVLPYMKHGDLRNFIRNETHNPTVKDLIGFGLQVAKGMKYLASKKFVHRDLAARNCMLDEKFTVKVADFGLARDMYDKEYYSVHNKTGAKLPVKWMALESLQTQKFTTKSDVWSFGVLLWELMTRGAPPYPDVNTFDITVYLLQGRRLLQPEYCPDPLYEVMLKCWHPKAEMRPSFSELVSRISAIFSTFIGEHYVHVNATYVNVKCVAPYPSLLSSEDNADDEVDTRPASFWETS
Chain of Epidermal growth factor receptor (P00533 whole entry): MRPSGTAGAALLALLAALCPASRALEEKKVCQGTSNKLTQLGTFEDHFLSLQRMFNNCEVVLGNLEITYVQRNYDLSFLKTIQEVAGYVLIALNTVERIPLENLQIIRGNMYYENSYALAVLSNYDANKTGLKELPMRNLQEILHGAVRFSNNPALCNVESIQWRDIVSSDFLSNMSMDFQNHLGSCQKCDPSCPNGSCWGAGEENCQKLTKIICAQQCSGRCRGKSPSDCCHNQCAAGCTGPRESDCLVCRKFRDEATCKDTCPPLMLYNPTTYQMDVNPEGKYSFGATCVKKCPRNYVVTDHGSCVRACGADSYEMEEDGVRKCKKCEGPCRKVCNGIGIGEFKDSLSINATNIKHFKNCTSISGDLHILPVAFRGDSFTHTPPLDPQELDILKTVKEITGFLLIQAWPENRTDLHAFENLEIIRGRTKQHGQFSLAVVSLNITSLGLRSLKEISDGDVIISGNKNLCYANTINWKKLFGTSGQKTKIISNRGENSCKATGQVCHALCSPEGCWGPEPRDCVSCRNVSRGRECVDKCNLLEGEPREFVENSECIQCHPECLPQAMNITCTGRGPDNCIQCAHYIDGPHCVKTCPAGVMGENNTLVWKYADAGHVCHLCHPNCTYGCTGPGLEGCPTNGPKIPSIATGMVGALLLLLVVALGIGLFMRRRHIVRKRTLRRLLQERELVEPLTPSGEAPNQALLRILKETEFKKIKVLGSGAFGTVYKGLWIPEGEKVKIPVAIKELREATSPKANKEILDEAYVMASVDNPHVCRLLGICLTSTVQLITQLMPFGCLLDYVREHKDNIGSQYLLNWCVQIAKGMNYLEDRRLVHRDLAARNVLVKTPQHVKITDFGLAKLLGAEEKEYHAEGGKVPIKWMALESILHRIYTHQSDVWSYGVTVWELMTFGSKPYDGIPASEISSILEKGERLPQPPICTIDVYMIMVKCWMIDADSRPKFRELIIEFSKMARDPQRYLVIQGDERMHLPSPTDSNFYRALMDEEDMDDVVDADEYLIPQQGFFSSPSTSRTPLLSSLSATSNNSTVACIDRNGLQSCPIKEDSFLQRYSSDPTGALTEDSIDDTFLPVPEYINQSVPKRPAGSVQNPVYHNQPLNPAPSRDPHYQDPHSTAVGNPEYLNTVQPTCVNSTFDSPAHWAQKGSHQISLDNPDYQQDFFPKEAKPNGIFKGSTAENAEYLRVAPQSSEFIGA
Chain of Receptor tyrosine-protein kinase erbB-4 (Q15303 whole entry): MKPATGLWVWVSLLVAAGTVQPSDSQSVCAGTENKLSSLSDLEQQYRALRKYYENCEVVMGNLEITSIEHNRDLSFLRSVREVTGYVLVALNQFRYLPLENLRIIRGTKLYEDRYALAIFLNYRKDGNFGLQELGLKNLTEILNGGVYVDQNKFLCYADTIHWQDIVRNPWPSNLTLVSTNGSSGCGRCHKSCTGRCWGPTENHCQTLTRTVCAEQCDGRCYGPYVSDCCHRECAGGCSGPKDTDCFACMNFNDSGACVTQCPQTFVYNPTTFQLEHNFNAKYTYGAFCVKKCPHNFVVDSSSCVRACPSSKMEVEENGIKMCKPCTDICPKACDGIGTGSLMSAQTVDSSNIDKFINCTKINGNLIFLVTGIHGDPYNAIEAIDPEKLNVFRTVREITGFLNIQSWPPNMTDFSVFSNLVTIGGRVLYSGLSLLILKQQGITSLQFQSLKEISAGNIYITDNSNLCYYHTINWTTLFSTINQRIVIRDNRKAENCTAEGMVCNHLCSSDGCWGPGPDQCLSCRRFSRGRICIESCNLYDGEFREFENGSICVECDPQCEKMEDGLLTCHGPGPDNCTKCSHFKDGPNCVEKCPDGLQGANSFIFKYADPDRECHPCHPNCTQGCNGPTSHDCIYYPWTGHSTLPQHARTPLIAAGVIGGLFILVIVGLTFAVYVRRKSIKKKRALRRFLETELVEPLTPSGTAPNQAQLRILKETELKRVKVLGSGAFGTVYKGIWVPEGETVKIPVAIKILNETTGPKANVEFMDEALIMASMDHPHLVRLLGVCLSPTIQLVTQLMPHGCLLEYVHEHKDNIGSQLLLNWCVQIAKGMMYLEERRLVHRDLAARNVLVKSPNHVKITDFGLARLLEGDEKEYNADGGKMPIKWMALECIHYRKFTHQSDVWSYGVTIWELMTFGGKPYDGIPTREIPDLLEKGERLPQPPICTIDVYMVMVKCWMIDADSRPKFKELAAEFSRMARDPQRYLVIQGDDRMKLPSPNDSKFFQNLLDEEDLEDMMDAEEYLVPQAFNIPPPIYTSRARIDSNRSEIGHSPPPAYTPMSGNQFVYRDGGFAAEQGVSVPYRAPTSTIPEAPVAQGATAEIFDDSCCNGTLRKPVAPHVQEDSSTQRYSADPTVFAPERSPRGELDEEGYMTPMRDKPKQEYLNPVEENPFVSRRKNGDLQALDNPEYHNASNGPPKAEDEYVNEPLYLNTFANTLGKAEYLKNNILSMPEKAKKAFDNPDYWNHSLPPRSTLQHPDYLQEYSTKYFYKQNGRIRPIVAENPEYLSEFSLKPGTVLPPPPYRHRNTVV
Chain of Tyrosine-protein kinase ABL1 (P00519 whole entry): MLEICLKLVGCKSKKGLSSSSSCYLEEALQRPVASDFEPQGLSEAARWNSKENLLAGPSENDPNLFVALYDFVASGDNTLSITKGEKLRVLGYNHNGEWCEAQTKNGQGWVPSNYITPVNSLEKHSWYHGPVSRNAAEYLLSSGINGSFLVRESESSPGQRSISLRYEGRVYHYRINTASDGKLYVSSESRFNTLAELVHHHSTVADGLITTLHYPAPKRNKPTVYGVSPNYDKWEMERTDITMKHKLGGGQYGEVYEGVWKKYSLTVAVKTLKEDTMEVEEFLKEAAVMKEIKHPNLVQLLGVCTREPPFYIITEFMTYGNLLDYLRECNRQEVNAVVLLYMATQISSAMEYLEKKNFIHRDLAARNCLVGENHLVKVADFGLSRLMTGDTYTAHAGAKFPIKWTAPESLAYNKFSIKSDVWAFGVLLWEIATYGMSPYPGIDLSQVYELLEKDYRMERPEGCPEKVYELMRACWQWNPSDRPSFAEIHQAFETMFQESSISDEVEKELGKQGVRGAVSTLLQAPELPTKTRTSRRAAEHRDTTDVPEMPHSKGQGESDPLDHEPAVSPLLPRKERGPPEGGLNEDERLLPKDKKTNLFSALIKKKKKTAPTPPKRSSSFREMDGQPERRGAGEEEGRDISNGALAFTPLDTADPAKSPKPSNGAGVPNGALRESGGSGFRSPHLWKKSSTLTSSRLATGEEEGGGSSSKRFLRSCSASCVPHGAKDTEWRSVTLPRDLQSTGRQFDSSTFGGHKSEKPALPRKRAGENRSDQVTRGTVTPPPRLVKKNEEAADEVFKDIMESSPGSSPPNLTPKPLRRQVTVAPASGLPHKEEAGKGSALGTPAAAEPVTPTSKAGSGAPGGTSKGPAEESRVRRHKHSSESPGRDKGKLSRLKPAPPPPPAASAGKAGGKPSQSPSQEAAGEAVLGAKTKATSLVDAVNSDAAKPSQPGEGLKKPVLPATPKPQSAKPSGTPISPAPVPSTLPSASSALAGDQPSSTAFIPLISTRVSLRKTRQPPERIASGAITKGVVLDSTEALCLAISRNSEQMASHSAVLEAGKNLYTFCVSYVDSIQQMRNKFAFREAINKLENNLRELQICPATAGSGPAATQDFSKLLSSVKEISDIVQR

With `CC(NC(=O)c1cc(-c2ccc(OCC(=O)N3CCOCC3)cc2)cnc1N)c1c(Cl)ccc(F)c1Cl` (stereo not given), the pIC50 in assay [1] is 5.22.
The compound `CC(c1c(Cl)ccc(F)c1Cl)n1cnc2ncc(-c3cnn(C4CCN(C(=O)OC(C)(C)C)CC4)c3)cc2c1=O` (stereo not given) showed an inhibition in assay [2] of 28.9%.
On to `CC(NC(=O)c1cc(-c2cnn(C3CCNCC3)c2)cnc1N)c1c(Cl)ccc(F)c1Cl` (stereo not given), for which the pIC50 in assay [1] was 5.84.
`CN(Cc1c(F)ccc(F)c1Cl)C(=O)c1cc(-c2cnn(C)c2)cnc1N` came in with an inhibition in assay [3] of 18.1%.
`Cn1cc(-c2cnc(N)c(C(=O)NCc3c(F)ccc(Cl)c3Cl)c2)cn1`: the pIC50 in assay [1] was 4.90.
`C[C@@H](Oc1cc(-c2cnn(C3CCNCC3)c2)cnc1N)c1c(Cl)ccc(F)c1Cl` [CRIZOTINIB]: the pIC50 in assay [1] was 7.28.
`C[C@H](NC(=O)c1cc(-c2cnn(C3CCOCC3)c2)cnc1N)c1c(Cl)ccc(F)c1Cl`: the pIC50 is 7.66 in [4]; 5.91 in [1]; 5.08 in [8]; less than 5.00 in assay [9]; less than 5.00 in [10]; less than 5.00 in assay [11]. Also, the negative-log IC50 (pIC50) in assay [12] was less than 5.00; in assay [13], less than 5.00; in [14], 5.46; in assay [15] it was less than 5.00; in assay [16] it was 5.09; in assay [17], 5.30. For the same compound, the figures for the pIC50 in assay [18], in [19] and in assay [20] were 5.21, less than 5.00 and less than 5.00, respectively. Also, the inhibition entry in assay [5] is “Dose-dependent effect”. Moreover, the inhibition result in assay [6] and in assay [7] was “Active” throughout.
Compound `CC(NC(=O)c1cc(-c2ccc3c(c2)CC(=O)N3)cnc1N)c1c(Cl)ccc(F)c1Cl` (stereo not given) showed a pIC50 in assay [1] of 4.75.
In [2], `CC(c1c(Cl)ccc(F)c1Cl)n1cnc2ncc(-c3cnn(C4CCNCC4)c3)cc2c1=O` (stereo not given) registered an inhibition of 34.1%.
`CC(NC(=O)c1cc(-c2cnn(C3CCOCC3)c2)cnc1N)c1c(Cl)ccc(F)c1Cl` (racemic): the pIC50 is 7.00 in assay [4] and 5.46 in assay [1].
`C[C@@H](NC(=O)c1cc(-c2cnn(C3CCOCC3)c2)cnc1N)c1c(Cl)ccc(F)c1Cl`: the inhibition in assay [3] came out at 27.6%.
`Cn1cc(-c2cnc(N)c(C(=O)NCc3c(F)ccc(F)c3Cl)c2)cn1` had a pIC50 in [1] of 5.16.
`CN(Cc1c(F)ccc(Cl)c1Cl)C(=O)c1cc(-c2cnn(C)c2)cnc1N`: in [3], the inhibition was 13.1%.
In turn, `CC(NC(=O)c1cc(-c2cnn(C)c2)cnc1N)c1c(Cl)ccc(F)c1Cl` (stereo not given) had a pIC50 in assay [1] of less than 4.30.
On the same count and under the same terms, then `Cn1cc(-c2cnc(N)c(C(=O)NCc3ccc(F)c(F)c3)c2)cn1`, with 4.84; and `Cn1cc(-c2cnc(N)c(C(=O)NCc3cc(F)ccc3F)c2)cn1`, with 4.82.
`CN(Cc1c(F)ccc(Cl)c1F)C(=O)c1cc(-c2cnn(C)c2)cnc1N` returned an inhibition in assay [3] of 10.9%.

The term pIC50 denotes the IC50 on a negative log10 scale, so that one unit is a factor of ten. Low readings indicate a high IC50, high ones a low IC50. A word on the inhibition: it is the change of the read-out against control, counted positive when it falls.
